# Screens: PubChem, several laboratories
# Rce1 inh: yeast Rce1p protease inhibitors, primary screen, biochemical, fluorescence, cell-free homogeneous; 290,000 tested, 0.27% active; AID 2563, 2010; calls only; CAAX prenyl protease 2 (Saccharomyces cerevisiae (strain ATCC 204508 / S288c)), Q03530; yeast membranes, quenched prenylated peptide cleavage fluorescence;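 active means fall in fluorescence gain of 50% or more versus controls, with final raw signal at or below 3038400; inconclusive means same 50% fall but final raw signal above 3038400; inactive means fall in fluorescence gain under 50%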;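 further: plate controls were neutral control wells for no effect and wells lacking membranes for full effect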
# Target sequence (Q03530 whole entry, looked up): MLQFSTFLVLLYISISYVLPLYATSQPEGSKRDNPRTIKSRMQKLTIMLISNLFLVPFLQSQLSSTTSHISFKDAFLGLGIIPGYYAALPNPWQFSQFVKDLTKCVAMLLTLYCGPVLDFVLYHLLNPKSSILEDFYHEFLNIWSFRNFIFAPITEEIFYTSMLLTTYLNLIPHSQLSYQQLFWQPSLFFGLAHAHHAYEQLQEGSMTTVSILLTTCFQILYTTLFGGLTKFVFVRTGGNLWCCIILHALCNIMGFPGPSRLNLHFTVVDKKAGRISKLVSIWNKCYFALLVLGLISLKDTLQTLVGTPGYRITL
# T cell modulator: modulators of CD8 T cell-vesicle binding, primary screen, mouse 2C CD8+ T cells, flow cytometry; 330,000 tested, 0.068% active; 2C CD8+ T cell-vesicle binding; hits give low values; response (vesicle binding), % at 7 µM;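 active means response, share of CD8 T cells binding vesicles, and their 90th percentile fluorescence all below set limits, cut at about 80% in these data, passing the limit was not always enough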;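 further: values below 100% mean blocked vesicle binding to the CD8+ T cells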
#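 Incubation: binding step 1.5 h, 37 °C, antibody labelling 20 min, ice; system: murine 2C transgenic CD8+ T lymphocytes; technique: cytometric PE anti-B7-1 and Alexa647 anti-CD8 signals after 1% paraformaldehyde fixation; also added: QL9-charged Drosophila Ld/ICAM-1/B7-1 vesicles; control set: naked versus QL9-loaded vesicles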
# CR mimetic SO: reduction of superoxide in aged yeast, primary screen, HTS. S. cerevisiae aged cells, superoxide DHE fluorescence; hits give low values. superoxide response (% of plate mean), % at 10 µM. 330,000 tested, 0.18% active. AID 2690, 2010;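 active means superoxide response under a set limit, about three screen SD below normal, cut at about 65% in these data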;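 further: yeast aged for seven days with compound at 30 °C before DHE staining; 100% = average MFI of all compound-treated wells on the plate with controls excluded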
# V-ATPase pHluor: regulators of yeast V-ATPase proton pumping, primary screen, pHLuorin cytosolic pH fluorescence. 350,000 tested, 0.37% active. S. cerevisiae. response, % at 10 µM; in the data active means response mostly above about 7.3%, no sharp cut-off; inactive means mostly below about 5.4%; further: actives read high
# beta cell repl: inducers of MIN6 beta-cell proliferation, primary screen, ATP luminescence, uHTS; proliferation, % at 10 µM; MIN6 cells proliferation, ATPlite luminescence, 48 h; cells starved in 0.2% serum; 100% = growth in 10% serum; 330,000 tested, 0.29% active;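 active means compounds whose signal lies at least 3.5 SD above the mean of all wells on their plate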;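 further: 0% = DMSO-treated cells in low-serum medium and 100% = 10% serum control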
# proKLK7 act: proKLK7 zymogen activators, primary screen, biochemical, fluorescence intensity; AID 652039, 2013; activation, % at 7 µM; purified proKLK7, EDANS-DABCYL substrate fluorescence; 100% is mature enzyme control, 0% vehicle; 370,000 tested, 0.9% active; Kallikrein-7 (Homo sapiens), P49862;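 active means activation above the mean of all tested compounds plus 3 SD, computed per campaign excluding outliers beyond control limits, cut at about 13% in these data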
# Target sequence (P49862 whole entry, looked up): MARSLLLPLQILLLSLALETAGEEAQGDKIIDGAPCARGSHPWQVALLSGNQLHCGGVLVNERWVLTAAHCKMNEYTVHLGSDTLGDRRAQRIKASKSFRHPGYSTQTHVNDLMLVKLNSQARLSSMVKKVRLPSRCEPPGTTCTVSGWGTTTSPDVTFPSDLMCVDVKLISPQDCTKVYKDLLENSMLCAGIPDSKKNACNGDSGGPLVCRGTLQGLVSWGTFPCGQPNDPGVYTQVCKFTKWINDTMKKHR
# proKLK7 act conf: proKLK7 zymogen activators, confirmation, biochemical, fluorescence intensity, triplicate; activation, % at 7 µM; shares compounds with proKLK7 act; purified proKLK7, EDANS-DABCYL substrate fluorescence; scaled: vehicle 0, mature enzyme 100; 3,200 tested, 68% active;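 active means activation, as change over the incubation, above the mean of all tested compounds plus 3 SD, cut at about 13% in these data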
# EDANS-DABCYL int: EDANS-DABCYL substrate optical interference, artefact control for kallikrein-7 zymogen activator project, biochemical, fluorescence intensity, high throughput; no enzyme, 4 h; solvent 0%, active enzyme control 100%; AID 686952, 2013; activation, % at 7 µM; shares compounds with proKLK7 act; 3,200 tested, 80% active;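 active means activation above the all-compound mean plus 3 SD, ignoring values outside control-based bounds, cut at about 4.8% in these data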;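 further: value is the 4 h activation minus the activation read at time zero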
# EDANS interf: optically interferes with EDANS-DABCYL fluorescence, kallikrein-7 activator counter-screen; shares compounds with proKLK7 act; EDANS-DABCYL peptide fluorescence interference, no enzyme; EC50, µM; 250 tested, 20% active; AID 720493;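 active means compounds that raise the fluorescence signal in this interference counterscreen, with EC50 at or below 10 µM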;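 further: intact quenched peptide substrate alone read at 355 nm excitation and 520 nm emission; signal is fluorescence gain from T0 to T4 after four hours at room temperature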
# * marks the source's active call; other numbers are inactive results; i = inactive; ? = inconclusive; · = not tested or not shown; + = active, no number. In the library only some 1.9% were active in any assay of this set; here they are far more common.
SMILES,Rce1 inh,T cell modulator,CR mimetic SO,V-ATPase pHluor,beta cell repl,proKLK7 act,proKLK7 act conf,EDANS-DABCYL int,others
COc1ccccc1-c1coc2c(CN3CCN(CCO)CC3)c(O)ccc2c1=O,i,167,95,-1,0,111*,74*,81*,
CCN1CCN(Cc2c(O)ccc3c(=O)c(-c4ccccc4OC)coc23)CC1,+,401,97,4,-3,50*,73*,78*,
COc1cc(-c2cc(C(=O)Nc3cc(S(=O)(=O)N4CCOCC4)ccc3C)c3ccccc3n2)cc(OC)c1OC,·,·,·,-1,0,211*,233*,316*,
CCOc1cccc(-c2cnc3cccnn23)c1,·,·,·,·,·,41*,37*,33*,
Cc1cc(Cl)ccc1NC(=S)N1CCN(C(=O)C2CCCO2)CC1 (stereo unspecified),i,167,75,-2,0,0,·,·,
CCN1CC=C2C(C#N)=C(N)C(C#N)(C#N)C(CCc3ccccc3)C2C1 (stereo unspecified),·,i,80,-5,1,30*,15*,16*,
O=C(NCc1ccc(F)cc1)C(c1ccccc1)N(C(=O)c1csnn1)c1ccccc1 (stereo unspecified),i,402,107,-2,3,1,·,·,
COc1ccc2sc(C)cc(=O)c2c1,·,·,·,-1,·,51*,37*,43*,
CCCCNC(=O)c1cc2c(=O)n3cccc(C)c3nc2s1,i,161,116,2,2,5,·,·,
CCOC(=O)[C@]12CCCC=C1N(Cc1ccc(OC)cc1)C(=O)[C@@H]2CC(=O)N1CCCCC1,·,·,·,·,·,0,·,·,
O[C@@H]1CN(C2CCCCC2)CC[C@H]1N1CCN(CCc2ccccc2)CC1,i,278,104,-1,-3,·,·,·,
O=C1c2ccccc2NC(c2ccc(O)cc2)N1Cc1ccco1 (stereo unspecified),i,391,102,0,-3,24*,9,7.1*,
Cc1c(C)c(C)c(S(=O)(=O)NCCC(=O)N2CCN(Cc3ccc(C#N)cc3)CC2)c(C)c1C,·,244,83,5,1,0,·,·,
CCOC(=O)c1cccnc1SCC(=O)N(CC)c1cccc(C)c1,i,321,103,0,0,1,·,·,
O=C(NCc1ccco1)c1cc(-c2cccs2)nc2ccccc12,i,219,87,1,-1,3,·,·,
CCOc1ccc2c(c1)sc1nc(C(=O)OC)cc(=O)n12,i,365,111,-2,0,17*,15*,16*,
O=C(O)CCc1nn2cc(-c3ccccc3)nc2[nH]c1=O,i,379,96,1,1,56*,72*,81*,
Cc1ccc(NC(=O)COC(=O)CNC(=O)c2cccs2)cc1S(=O)(=O)N1CCOCC1,·,·,·,0,·,0,·,·,
COc1ccc(O)c(C(=O)c2cnn(C(=O)c3cccc(N(C)C)c3)c2)c1,·,244,84,1,-5,51*,168*,157*,
CCOC(=O)c1cc2nc(-c3ccccc3)cc(C)n2n1,i,277,92,-3,1,8,·,·,
CCCC(=O)Nc1cc(-c2cn3cccnc3n2)ccc1OC,i,131,79,-3,-3,5,·,·,
Cc1cc(=O)oc2cc(OC(=O)CCN3C(=O)c4ccccc4C3=O)ccc12,i,133,114,-1,-2,58*,427*,404*,
COc1ccccc1N1CCN(C(=O)C2CCN(S(=O)(=O)c3ccc4c(c3)CC(C)N4C(C)=O)CC2)CC1 (stereo unspecified),i,410,102,0,-2,0,·,·,
O=S(=O)(Nc1ccc(-c2nc3cccnc3s2)cc1)c1cc(F)ccc1F,i,308,95,-1,-1,16*,20*,21*,
COc1ccc(S(=O)(=O)Nc2ccc3c(c2)C(=O)N([C@H](C)CO)C[C@H](C)[C@@H](CN(C)C(=O)Nc2c(C)noc2C)OCCCC[C@H](C)O3)cc1,·,·,·,-2,·,0,·,·,
SMILES,Rce1 inh,T cell modulator,CR mimetic SO,V-ATPase pHluor,beta cell repl,proKLK7 act,proKLK7 act conf,EDANS-DABCYL int,others
CS(=O)(=O)N1CCN(C(=O)c2cc(-c3cccs3)nc3ccccc23)CC1,i,251,88,-3,-1,13*,16*,23*,
COc1ccc(CN2C(=O)c3ccccc3C2C(=O)NC2CCC(C)CC2)c(OC)c1 (stereo unspecified),i,428,96,0,4,0,·,·,
CCOc1ccc(NC(=O)c2cc3cc4ccc(OC)cc4nc3o2)cc1,i,236,94,-3,-3,0,·,·,
Cc1cccc(C)c1OCC(=O)Nc1ccccc1N1CCCCC1,i,206,88,0,-5,0,·,·,
Cc1ccc(S(=O)(=O)N(C)C[C@@H]2OCc3cnnn3CCCC(=O)N([C@@H](C)CO)C[C@@H]2C)cc1,·,·,·,2,·,0,·,·,
C=C(C)Cn1c2ccc(NC(=O)CCc3cccnc3)cc2c(=O)n1C,·,·,·,·,·,21*,23*,26*,
COc1ccc(C2=NS(=O)(=O)N(C)C(C(=O)NC3CCCCC3)=C2)cc1OC,i,397,89,0,0,13*,1,1,
O=C(Nc1nc2ncccn2c1-c1ccc(F)c(F)c1)c1ccccc1,·,·,·,·,·,11,·,·,
COCCCNC(=O)c1ccc(Cn2c(=O)c3ccccc3n(Cc3ccc(Br)cc3)c2=O)cc1,·,·,·,·,·,1,·,·,
O=C(c1cc2c(ccc3ccccc32)oc1=O)N1CCN(CCO)CC1,i,84,109,4,-3,26*,9,9.8*,
CC1CCN(c2nc(-c3ccccc3O)nc3ccccc23)CC1,i,175,100,1,-5,0,·,·,
